Paper PMC3437190 (Chemistry & biology, 2012)
Like-named read-outs stand apart in the source and are kept apart here.

Legend:
StaC = target: T1, StaC (Streptomyces sp. TP-A0274, UniProt A3KBE8); assay: Isothermal titration calorimetry of FAD with FAD-free; assay type: binding
T1 sequence (A3KBE8 1-545): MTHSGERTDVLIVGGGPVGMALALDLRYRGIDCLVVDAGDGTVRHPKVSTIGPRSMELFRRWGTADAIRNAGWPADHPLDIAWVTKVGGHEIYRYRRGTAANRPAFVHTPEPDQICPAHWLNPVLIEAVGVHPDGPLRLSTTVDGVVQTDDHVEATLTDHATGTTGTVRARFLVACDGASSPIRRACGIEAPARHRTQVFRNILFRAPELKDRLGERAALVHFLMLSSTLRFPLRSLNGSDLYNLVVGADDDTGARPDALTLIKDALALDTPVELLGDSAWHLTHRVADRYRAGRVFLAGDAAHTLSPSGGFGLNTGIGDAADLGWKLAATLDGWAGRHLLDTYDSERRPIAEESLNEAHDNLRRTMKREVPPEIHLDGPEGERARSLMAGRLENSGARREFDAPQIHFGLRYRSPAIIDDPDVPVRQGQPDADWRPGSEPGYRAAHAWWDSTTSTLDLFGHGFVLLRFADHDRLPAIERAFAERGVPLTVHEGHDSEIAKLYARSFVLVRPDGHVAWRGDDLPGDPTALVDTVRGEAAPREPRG
Summary of the method: (§1)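 Recombinant His-tagged protein was expressed in Rosetta 2 (DE3) pLysS E. coli without added riboflavin (0.1 mM IPTG, 21°C, ~20 h). It was Ni(II)-affinity purified and gel-filtered on Superdex-200. The protein isolates free of FAD, so no stripping step was used. Concentration by A280 using theoretical extinction coefficient. FAD titrated by MicroCal ITC, at least triplicate runs. Single-site Kb converted to Kd.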

InkE = target: T2, InkE (Nonomuraea longicatena, UniProt Q27IF2); assay: as above; assay type: binding
T2 sequence (Q27IF2 1-525): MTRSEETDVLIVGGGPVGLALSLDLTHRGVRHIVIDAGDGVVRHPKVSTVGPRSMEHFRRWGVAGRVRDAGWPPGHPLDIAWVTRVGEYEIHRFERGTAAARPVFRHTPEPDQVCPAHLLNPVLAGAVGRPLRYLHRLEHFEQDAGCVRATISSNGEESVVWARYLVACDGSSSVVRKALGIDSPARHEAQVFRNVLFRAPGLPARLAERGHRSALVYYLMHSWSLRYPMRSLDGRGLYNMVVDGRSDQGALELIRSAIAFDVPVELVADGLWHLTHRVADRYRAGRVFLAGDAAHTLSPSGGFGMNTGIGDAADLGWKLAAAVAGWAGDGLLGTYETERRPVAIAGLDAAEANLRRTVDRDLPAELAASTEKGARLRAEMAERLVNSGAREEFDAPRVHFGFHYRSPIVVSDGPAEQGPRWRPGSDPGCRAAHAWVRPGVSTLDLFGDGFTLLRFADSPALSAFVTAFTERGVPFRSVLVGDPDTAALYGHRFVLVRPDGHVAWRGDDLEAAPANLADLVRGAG
Summary of the method: as §1

RebC [1] = target: T3, RebC (Lentzea aerocolonigenes, UniProt Q8KI25); assay: Isothermal titration calorimetry of FAD with FAD-free; assay type: binding
T3 sequence (Q8KI25 1-529): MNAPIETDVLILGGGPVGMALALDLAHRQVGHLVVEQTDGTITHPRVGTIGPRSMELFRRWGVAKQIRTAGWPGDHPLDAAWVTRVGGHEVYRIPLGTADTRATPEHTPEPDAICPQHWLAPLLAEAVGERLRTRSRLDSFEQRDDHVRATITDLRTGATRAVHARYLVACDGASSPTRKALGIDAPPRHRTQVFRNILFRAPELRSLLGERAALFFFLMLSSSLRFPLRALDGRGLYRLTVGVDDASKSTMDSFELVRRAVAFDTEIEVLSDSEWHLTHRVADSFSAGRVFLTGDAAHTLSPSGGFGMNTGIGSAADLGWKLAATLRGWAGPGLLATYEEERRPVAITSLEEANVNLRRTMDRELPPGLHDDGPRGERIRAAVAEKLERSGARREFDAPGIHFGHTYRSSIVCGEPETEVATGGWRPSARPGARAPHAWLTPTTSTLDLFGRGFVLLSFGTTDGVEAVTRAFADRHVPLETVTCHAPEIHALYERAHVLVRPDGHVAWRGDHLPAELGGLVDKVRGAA
Summary of the method: (§2)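 Recombinant His-tagged protein was expressed in Rosetta 2 (DE3) pLysS E. coli (0.1 mM IPTG, 21°C, ~20 h) and captured on Ni(II) resin. Flavin was stripped on-column with 2 M KBr/2 M urea, then the protein was eluted with 200 mM imidazole and gel-filtered on Superdex-200. Concentration by A280 using theoretical extinction coefficient. FAD titrated by MicroCal ITC, at least triplicate runs. Single-site Kb converted to Kd.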

AtmC = target: T4, AtmC (Actinomadura melliaura, UniProt Q0H2X3); assay: as above; assay type: binding
T4 sequence (Q0H2X3 1-534): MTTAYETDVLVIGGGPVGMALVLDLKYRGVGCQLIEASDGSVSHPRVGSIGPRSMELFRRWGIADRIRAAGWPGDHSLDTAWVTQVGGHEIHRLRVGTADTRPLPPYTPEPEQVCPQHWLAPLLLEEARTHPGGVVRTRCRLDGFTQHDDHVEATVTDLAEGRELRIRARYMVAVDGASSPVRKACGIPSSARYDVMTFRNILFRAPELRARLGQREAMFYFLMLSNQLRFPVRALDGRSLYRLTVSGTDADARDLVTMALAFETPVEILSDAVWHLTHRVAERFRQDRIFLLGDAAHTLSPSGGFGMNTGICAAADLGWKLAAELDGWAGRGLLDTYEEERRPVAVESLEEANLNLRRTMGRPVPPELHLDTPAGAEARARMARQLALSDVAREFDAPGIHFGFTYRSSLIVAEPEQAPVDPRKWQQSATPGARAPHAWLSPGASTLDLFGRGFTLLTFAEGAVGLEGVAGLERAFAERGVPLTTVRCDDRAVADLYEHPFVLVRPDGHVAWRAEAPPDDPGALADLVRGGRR
Summary of the method: as §2

RebC-10x = RebC-10x (Lentzea aerocolonigenes, UniProt Q8KI25, A231S/E36D/F216V/G48S/Q117A/Q37A/R239N/R46K/T241V/T38G); assay: Isothermal titration calorimetry of FAD with FAD-free; assay type: binding
RebC [2] = target: T3, RebC; assay type: binding
Summary of the method: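 Control ITC on RebC purified by Ni(II) affinity and Superdex-200 without the KBr/urea wash, retaining ~68% bound FAD. It tests fitting of partially occupied protein, since the fitting software assumes no ligand in the cell before the first injection. FAD titrated, at least triplicate runs. Single-site Kb converted to Kd.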

StaC-10x = assay: Isothermal titration calorimetry, FAD binding to StaC-10x; details: StaC-10x versus RebC
Summary of the method: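 It was used as isolated at ~33% FAD occupancy, because on-column KBr/urea stripping left the protein non-elutable. Concentration by BioRad protein assay against BSA standard. FAD titrated by ITC, two runs. Single-site Kb converted to an approximate Kd.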

For `Cc1cc2nc3c(=O)[nH]c(=O)nc-3n(C[C@H](O)[C@H](O)[C@H](O)COP(=O)(O)OP(=O)(O)OC[C@H]3O[C@@H](n4cnc5c(N)ncnc54)[C@H](O)[C@@H]3O)c2cc1C` [FAD, flavin adenine dinucleotide], the Kd (StaC) was 15 µM, the Kd (InkE) was 59 µM and the Kd (RebC [1]) was 20 ± 12 nM. It also gave a Kd (AtmC) of 73 ± 28 nM, a Kd (RebC-10x) of 600 ± 55 nM and a Kd (RebC [2]) of 31 nM.
In the case of `Cc1cc2nc3c(=O)[nH]c(=O)nc-3n(C[C@H](O)[C@H](O)[C@H](O)COP(=O)(O)OP(=O)(O)OC[C@H]3O[C@@H](n4cnc5c(N)ncnc54)[C@H](O)[C@@H]3O)c2cc1C` [FAD], the “FAD binding weaker than RebC” value (StaC-10x) is reported as 30 fold.
